Results taken from ChEMBL document CHEMBL5344453, “Selective Recognition of c-KIT 1 G-Quadruplex by Structural Tuning of Heteroaromatic Scaffolds and Side Chains” (ACS Med Chem Lett, 2024).

What was measured:
[1] = system: Quadruplex DNA; experiment: Stabilization of G-quadruplex c-KIT1 5-FAM-GGGAGGGCGCTGGGAGGAGGG-TAMRA-3 (unknown origin) assessed as change in melting temperature at 1 uM incubated for 1 hr in dark condition by FRET-based melting assay; type: nucleic-acid assay
Method in brief: (§1)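 FRET melting of dual-fluorophore-tagged oligonucleotides (200 nM) in 60 mM potassium cacodylate buffer, pH 7.4, with ligand at 1 μM; ΔTm taken against the ligand-free oligonucleotide Tm as control.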

[2] = system: Quadruplex DNA; experiment: Stabilization of G-quadruplex c-MYC 5-FAM-TGGGGAGGGTGGGGAGGGTGGGGAAGG-TAMRA- 3 (unknown origin) assessed as change in melting temperature at 1 uM incubated for 1 hr in dark condition by FRET-based melting assay; type: nucleic-acid assay; method in brief: as §1
[3] = system: Quadruplex DNA; experiment: Stabilization of G-quadruplex c-KIT2 5-FAM-GGGCGGGCGCGAGGGAGGGG-TAMRA-3 (unknown origin) assessed as change in melting temperature at 1 uM incubated for 1 hr in dark condition by FRET-based melting assay; type: nucleic-acid assay; method in brief: as §1
[4] = system: Quadruplex DNA; experiment: Stabilization of G-quadruplex BCL2 5-FAM-AGGGGCGGGCGCGGGAGGAAGGGGGCGGGAGCGGGGCTG-TAMRA-3 (unknown origin) assessed as change in melting temperature at 1 uM incubated for 1 hr in dark condition by FRET-based melting assay; type: nucleic-acid assay; method in brief: as §1
[5] = system: Quadruplex DNA; experiment: Stabilization of G-quadruplex VEGF 5-FAM-CGGGGCGGGCCGGGGGCGGGGT-TAMRA-3 (unknown origin) assessed as change in melting temperature at 1 uM incubated for 1 hr in dark condition by FRET-based melting assay; type: nucleic-acid assay; method in brief: as §1
[6] = system: Quadruplex DNA; experiment: Stabilization of G-quadruplex h-TELO 5-FAM-TTGGGTTAGGGTTAGGGTTAGGGA-TAMRA-3 (unknown origin) assessed as change in melting temperature at 1 uM incubated for 1 hr in dark condition by FRET-based melting assay; type: nucleic-acid assay; method in brief: as §1
[7] = system: Quadruplex DNA; experiment: Stabilization of calf thymus […] ds DNA 5-FAM-CAATCGGATCGAATTCGATCCGATTG-TAMRA-3 assessed as change in melting temperature at 1 uM incubated for 1 hr in dark condition by FRET-based melting assay; type: nucleic-acid assay; conditions: Bos taurus; method in brief: as §1
[8] = system: K562; experiment: Attenuation of proto-oncogene expression in human c-KIT-positive K562 cells assessed as reduction in c-KIT oncogene expression at 2 uM measured after 24 hrs by qRT-PCR analysis relative to control; type: functional
Method in brief: (§2)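 K562 leukemia cells treated for 24 h. c-KIT, c-MYC and BCL-2 mRNA measured by qRT-PCR, with each gene normalized to 18s housekeeping gene expression. Reduction expressed relative to untreated cells.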

[9] = system: K562; experiment: Attenuation of proto-oncogene expression in human c-KIT-positive K562 cells assessed as reduction in c-KIT oncogene expression at 4 uM measured after 24 hrs by qRT-PCR analysis relative to control; type: functional; method in brief: as §2
[10] = system: K562; experiment: Attenuation of proto-oncogene expression in human c-KIT-positive K562 cells assessed as reduction in c-MYC oncogene expression at 2 uM measured after 24 hrs by qRT-PCR analysis relative to control; type: functional; method in brief: as §2
[11] = system: K562; experiment: Attenuation of proto-oncogene expression in human c-KIT-positive K562 cells assessed as reduction in BCL-2oncogene expression at 2 uM measured after 24 hrs by qRT-PCR analysis relative to control; type: functional; method in brief: as §2
[12] = system: K562; experiment: Attenuation of proto-oncogene expression in human c-KIT-positive K562 cells assessed as reduction in BCL-2oncogene expression at 4 uM measured after 24 hrs by qRT-PCR analysis relative to control; type: functional; method in brief: as §2
[13] = Reduction of c-KIT oncogene expression in human K562 cells transfected with c-KIT plasmid construct assessed as reduction in luciferase expression at 2 uM measured after 36 hrs by luciferase reporter assay; type: functional
Method in brief: (§3)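 K562 cells transfected with luciferase-expressing plasmids carrying the promoter G-quadruplex sequence of c-KIT, c-MYC or BCL-2, then ligand-treated. Relative luciferase expression measured.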

[14] = Reduction of c-KIT oncogene expression in human K562 cells transfected with c-KIT plasmid construct assessed as reduction in luciferase expression at 4 uM measured after 36 hrs by luciferase reporter assay; type: functional; method in brief: as §3
[15] = Reduction of c-MYC oncogene expression in human K562 cells transfected with c-MYC plasmid construct assessed as reduction in luciferase expression at 2 uM measured after 36 hrs by luciferase reporter assay; type: functional; method in brief: as §3
[16] = Reduction of c-MYC oncogene expression in human K562 cells transfected with c-MYC plasmid construct assessed as reduction in luciferase expression at 4 uM measured after 36 hrs by luciferase reporter assay; type: functional; method in brief: as §3
[17] = Reduction of BCL-2 oncogene expression in human K562 cells transfected with BCL-2 plasmid construct assessed as reduction in luciferase expression at 2 uM measured after 36 hrs by luciferase reporter assay; type: functional; method in brief: as §3
[18] = Reduction of BCL-2 oncogene expression in human K562 cells transfected with BCL-2 plasmid construct assessed as reduction in luciferase expression at 4 uM measured after 36 hrs by luciferase reporter assay; type: functional; method in brief: as §3
[19] = Reduction of c-KIT protein expression in human K562 cells at 2 uM measured after 24 hrs by Western blotting analysis relative to control; type: functional
Method in brief: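 Lysates of treated K562 cells probed by Western blot for c-KIT protein, with GAPDH as housekeeping reference.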

[20] = system: K562; experiment: Induction of DNA damage in human K562 cells assessed as cells exhibiting DNA damage at 5.5 uM incubated for 24 hrs by DNA damage assay (reference value: 10.8%); type: functional
[21] = system: K562; experiment: Induction of DNA damage in human K562 cells assessed as cells exhibiting DNA damage at 11 uM incubated for 24 hrs by DNA damage assay (reference value: 10.8%); type: functional

Structure (SMILES) | ΔTm [1] [°C] | ΔTm [2] [°C] | ΔTm [3] [°C] | ΔTm [4] [°C] | ΔTm [5] [°C] | ΔTm [6] [°C] | ΔTm [7] [°C] | also measured
Nc1nc(CC(=O)Nc2nc(CC(=O)NCCCn3cc(-c4ccc5oc6ccccc6c5c4)nn3)cs2)cs1 | < 6 | < 6 | < 6 | < 6 | < 6 | < 6 | < 6 | 
Nc1nc(CC(=O)Nc2nc(CC(=O)NCCCn3cc(-c4ccc5[nH]c6ccccc6c5c4)nn3)cs2)cs1 | < 5.5 | < 5.5 | < 5.5 | < 5.5 | < 5.5 | < 5.5 | < 5.5 | 
NCCn1cc(-c2ccc3[nH]c4ccccc4c3c2)nn1 | < 5.5 | < 5.5 | < 5.5 | < 5.5 | < 5.5 | < 5.5 | < 5.5 | 
NCCn1cc(-c2ccc3oc4ccccc4c3c2)nn1 | < 6 | < 6 | < 6 | < 6 | < 6 | < 6 | < 6 | 
O=C(Nc1ccc(-n2cc(-c3ccc4[nH]c5ccccc5c4c3)nn2)cc1)C1CCCN1 (stereo not drawn) | < 5.5 | < 5.5 | < 5.5 | < 5.5 | < 5.5 | < 5.5 | < 5.5 | 
O=C(Nc1ccc(-n2cc(-c3ccc4oc5ccccc5c4c3)nn2)cc1)C1CCCN1 (stereo not drawn) | < 6 | < 6 | < 6 | < 6 | < 6 | < 6 | < 6 | 
CN(C)CCCn1cc(-c2ccc3oc4ccccc4c3c2)nn1 | < 6 | < 6 | < 6 | < 6 | < 6 | < 6 | < 6 | 
NCCCCC(N)C(=O)Nc1ccc(-n2cc(-c3ccc4[nH]c5ccccc5c4c3)nn2)cc1 (stereo not drawn) | < 5.5 | < 5.5 | < 5.5 | < 5.5 | < 5.5 | < 5.5 | < 5.5 | 
C[n+]1ccc(-c2c3nc(c(-c4cc[n+](C)cc4)c4ccc([nH]4)c(-c4cc[n+](C)cc4)c4nc(c(-c5cc[n+](C)cc5)c5ccc2[nH]5)C=C4)C=C3)cc1.[Cl-].[Cl-].[Cl-].[Cl-] [TMPYP4 CHLORIDE] |  |  |  |  |  |  |  | inhibition at 2 µM [8]: 30%; inhibition at 4 µM [9]: 48%; inhibition at 2 µM [10]: 11%; inhibition at 2 µM [11]: 37%; inhibition at 4 µM [12]: 45%; inhibition at 2 µM [13]: 20.1%; inhibition at 4 µM [14]: 34.1%; inhibition at 2 µM [15]: 24.4%; inhibition at 4 µM [16]: 45.3%; inhibition at 2 µM [17]: 20.7%; inhibition at 4 µM [18]: 39.7%; inhibition at 2 µM [19]: 10%; Activity [20]: 27.6%; Activity [21]: 30.3%
Nc1ccc(-n2cc(-c3ccc4[nH]c5ccccc5c4c3)nn2)cc1 | < 5.5 | < 5.5 | < 5.5 | < 5.5 | < 5.5 | < 5.5 | < 5.5 | 
CN(C)CCCn1cc(-c2ccc3[nH]c4ccccc4c3c2)nn1 | < 5.5 | < 5.5 | < 5.5 | < 5.5 | < 5.5 | < 5.5 | < 5.5 | 
Nc1ccc(-n2cc(-c3ccc4oc5ccccc5c4c3)nn2)cc1 | < 6 | < 6 | < 6 | < 6 | < 6 | < 6 | < 6 | 
NCCCCC(N)C(=O)Nc1ccc(-n2cc(-c3ccc4oc5ccccc5c4c3)nn2)cc1 (stereo not drawn) | < 6 | < 6 | < 6 | < 6 | < 6 | < 6 | < 6 | 
